The subject of the series is MS2 coat protein. In words: apparent Kd, MS2 coat protein; higher = weaker binding; RNA-MaP array; FMN 200 µM where present. The gist of the method:
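The apparent Kd is reported as the median of filtered per-cluster binding-curve fits. To get these curves, designs transcribed by stalled E. coli RNA polymerase on Illumina sequencing-chip clusters were titrated with SNAP-549-labelled MS2 coat protein from 0.7 or 1.5 nM, doubling to 3 µM. Titrations were run without and then with constant ligand in 100 mM Tris-HCl pH 7.5, 80 mM KCl, 4 mM MgCl2, BSA, DTT, yeast tRNA and Tween-20, and green signal was normalised to red-channel RNA signal and control-cluster median Fmax.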

The mark [1] stands for this setting: designed as: OFF switch for flavin mononucleotide, no ligand.
Where [2] appears, read: ligand present: flavin mononucleotide, designed as: OFF switch for flavin mononucleotide.
Setting [3] is: designed as: ON switch for flavin mononucleotide, no ligand.
The mark [4] stands for this setting: ligand present: flavin mononucleotide, designed as: ON switch for flavin mononucleotide.

A word on the apparent Kd: it is the concentration giving half-maximal binding under the conditions of the assay. As for “UCUGCCGCCGUGAGGAUAUGCCCAAAUAAAAGCGGGCAGAAGGCACAUGAGGAUCACCCAUGUCCUGCGGUUUU”, the “apparent Kd” value is, setting by setting: under setting [1], 22.1 nM; under setting [2], 93.6 nM.
For “GCAUGCGUUCGAGGAUAUCGGUGAGAAACGGAACGAGAAGGCGAUAGAAUGUCUCAUCUUAUGAACAUGAGGAUCACCCAUGUA”, the “apparent Kd” value is, setting by setting: under setting [3], 32.7 nM; under setting [4], 31.6 nM.
Turning to “UUCAGGGAUCAAGGAUAUCUAUAAUCAUGCGGACAUGAGGAUCACCCAUGUUGAUUACCCAUGAGGGAGAAGGUGAACAUGAGG”, the “apparent Kd” value reads like this: under setting [3], 40.1 nM; under setting [4], 16.7 nM.
In the same order, the values of “CGAGACCUCACAGGAUAUGCUGGACUUUGUCCAGCAGAAGGGUGAAAACAUGAGGAUCACCCAUGUAUGGUCUCCAAAUUUAAG” are 195 nM and 13.2 nM.
With “UUGGACGUCGUAGGAUAUGAAGGAUAUUCCUACAUGAGGAUCACCCAUGUUGACAUGGAAGAAGGACAGAAGGACGAUGUCCAU”, the “apparent Kd” value under setting [3] amounted to 11.3 nM and the “apparent Kd” value under setting [4] amounted to 5.16 nM.
Regarding “GGGCUCGUCGUAAACGACAUGAGGAUCACCCAUGUUGGGCACAGAAGGGCCUUCAUUCGGAUCAGGCAGGAUAUGUAUCUAACA”, the “apparent Kd” value is 5.09 nM under setting [1] and 5.32 nM under setting [2].
In the same order, the values of “UAUUUAUAGCAAGGAUAUGAUUAUUAUUAUUUAUCAGAAGGUGCACAUGAGGAUCACCCAUGUUUUAUAUAUAAUAAUUUAAUU” are 113 nM and 30.6 nM.
“AGGUCAACCACAGGAUAUGGCUAGCAUAGCUAGCCAGAAGGGUGGUCGUAACUAUGUAAAUACAUGAGGAUCACCCAUGUAUCC”: the “apparent Kd” value under setting [3] worked out at 134 nM and the “apparent Kd” value under setting [4] is 25.4 nM.
“GCACUGGAUGUAGGAUAUCAGGACGAUAAGUCCUGAGAAGGACAUGAGGAUCACCCAUGUGUUAAAACCAGUGCAUAUAAUAUA”: the “apparent Kd” value runs as follows: under setting [1], 13.8 nM; under setting [2], 20.6 nM.
In the case of “GGCGGGCGAAACAUGAGGAUCACCCAUGUGUUAUAAUUAAUAUAGGAUAUGUUUAUACUUUUUGGGCAGAAGGAUGCGCCUGCC”, the “apparent Kd” value stood at 97.8 nM under setting [3] and 67.5 nM under setting [4].
Consider “GCCGUGAUAGCAGGAUAUGCUCCGGUUGCUCAUACAUGAGGAUCACCCAUGUCACGUGCGGUGGUGCAGAAGGGUUGAAGCGAA”, for which the “apparent Kd” value runs as follows: under setting [3], 748 nM; under setting [4], 219 nM.
For “UUCAGCUCGUGAGGAUAUACAUGUGCUGGAUACAGCACUAUUAUGUUCACAUGAGGAUCACCCAUGUAGAAGGCACGAGCUGAG”, the “apparent Kd” value is 16.6 nM under setting [1] and 21.4 nM under setting [2].
Take “UUUAUUUAGGCAGGAUAUACAUGUAUAUAUAAUUUUUUAUAUAUUAUUACAUGAGGAUCACCCAUGUAGAAGGGCCUUAUUAUA”: the “apparent Kd” value is, setting by setting: under setting [1], 41.9 nM; under setting [2], 54.7 nM.
As for “GGACGUCACAUCUACAUGAGGAUCACCCAUGUCAAAAGACAUGAGGAUAUGCUACCUAAUUGGUAGCAGAAGGCAUGGACGUCC”, the “apparent Kd” value turned out to be 1070 nM under setting [3] and 71.5 nM under setting [4].
The corresponding values for “GCAGUAAAUAAAUGCACAUGAGGAUCACCCAUGUGGGAGGCACAGGAUAUCGCAUCAUAGCGGUGCGAGAAGGGUGAUAAUCUC” are 346 nM and 72.3 nM.
On to “GUAUCUCACUGAGGAUAUUUACGAUUAGUGUAGACAUGAGGAUCACCCAUGUGGCGUUAGUCACGGGAGAAGGCAGUGCGAUAC”, for which the “apparent Kd” value by setting is: under setting [3], 114 nM; under setting [4], 20 nM.
For “UCAUUAUAAAUCCAUCAUAACUACAUGAGGAUCACCCAUGUGCAGGAUAUCGAUUAUUUUACUAACGAGAAGGGCAUUUACAGA”, the “apparent Kd” value worked out at 51.1 nM under setting [1] and 181 nM under setting [2].
Regarding “GUCGGAAACGACAAGUAGCAAUCGGAGGAUAUUCAUGGAAACAUGAGGAUCACCCAUGUAAAUUGGGAGAAGGCCGAUUGCUAC”, the “apparent Kd” value came out at 1220 nM under setting [3] and 93.6 nM under setting [4].
In the case of “AGUCGGAGCGGAGGAUAUACAUGAGGAUCACCCAUGUAAUAAAGUGAAGCCUGGAAACAGGCAAUGUAGAAGGCUGCUCCGACA”, the “apparent Kd” value under setting [1] was 11 nM and the “apparent Kd” value under setting [2] is 74.8 nM.
In the same order, the values of “UGAGCAACAGGAUAUAUGUGGCGUCCGUGAGGACGAAGGUUACAUGAGGAUCACCCAUGUAGAAGGGUUGUUCU” are 169 nM and 366 nM.
As to “UGUCGGAGCAGAGGAUAUUACAUGAGGAUCACCCAUGUAUGAACCAAGAGCUGGAAACAGCAAUGUAAGAAGGCUGCUCCGACA”, the “apparent Kd” value reads like this: under setting [1], 10.9 nM; under setting [2], 121 nM.
With “AUGGUGACGUAGAAGGGUGACAUGAGGAUCACCCAUGUGCCGAUAUAUCUCGAGAUAUGUCGGCCACAGGAUAUACGUGCCAUC”, the “apparent Kd” value reads like this: under setting [3], 150 nM; under setting [4], 158 nM.
With “CAGUACUGAGGAUAUACAUGAGGAUCACCCAUGUGUUCCAGCUAGGAAACUAGCACUUGUAGAAGGCAGUACUG”, the “apparent Kd” value stood at 24.6 nM under setting [1] and 267 nM under setting [2].
Turning to “CAGGUAGACUGAGGAUAUACACUAAACAGCUAGUCUAUCUAGCUGCUCACAUGAGGAUCACCCAUGUAGAAGGCAGUCUGCCUG”, the “apparent Kd” value under setting [1] came to 17.2 nM and the “apparent Kd” value under setting [2] stood at 39.3 nM.
For “AUCAGCUCGUCAGGAUAUACGUCACUGCGUCAGCAGUGUGGUAAAAUCACAUGAGGAUCACCCAUGUAGAAGGGACGAGCUGAU”, the “apparent Kd” value came to 6.18 nM under setting [1] and 14.4 nM under setting [2].
On to “UCUAUGUAGAUUCAUCAAUACAGUAAGGAUAUGAGAUACAUGAGGAUCACCCAUGUGCAUGUGGAUUAGAAGGUACAAUUAACU”, for which the “apparent Kd” value was found to be 293 nM under setting [1] and 188 nM under setting [2].
Turning to “CUAUUUAGUGCCUCAUGUACAUGAGGAUCACCCAUGUUAACUUAGGAUAUAUUUAUAUUGUUAGAGUAGAAGGAAGUACUAUUU”, the “apparent Kd” value runs as follows: under setting [1], 26.3 nM; under setting [2], 21.5 nM.
Take “AUGUUACAUGAGGAUCACCCAUGUGAGGAUAUGUGUACCCGUAAAAAAGUGUCGGGCCAUAGAAGGCAUUUGGA”: the “apparent Kd” value amounted to 48.4 nM under setting [1] and 49.9 nM under setting [2].
The corresponding values for “UCAGGCUUCGAGAAGGACAUGAGGAUCACCCAUGUGCGUGUGAAGCAGCCGUGAGGCUGCAUCAUGUAGGAUAUCGGAGUCUGA” are 75.6 nM and 459 nM.
“ACUUACUGAGGAUAUACAUAGAUUUACAUGAGGAUCACCCAUGUUCCUCUAUGUAUAAAUGUAGAAGGCAGAAGAA”: the “apparent Kd” value by setting is: under setting [1], 16.6 nM; under setting [2], 59.1 nM.
As to “CAGUAGAUCCGAGGAUAUACAAUCCGGAAACGGUACAUGAGGAUCACCCAUGUAGAAGGCGGAUCUACAGGUACUAAAGUACCA”, the “apparent Kd” value came to 5.77 nM under setting [1] and 7.65 nM under setting [2].
In the case of “AGGUGACAUGAGGAUCACCCAUGUAAGGAUAUACGGUUAGUGGAGAGAGGGAAAAGAGGUAGAAGGUACGGAGC”, the “apparent Kd” value is 266 nM under setting [1] and 142 nM under setting [2].
“UUAUGAGAGCAGGAUAUCUUAUUUUUUUUUUGUGGAGAAGGGCUGACAUGAGGAUCACCCAUGUGGUCCUAGAU”: the “apparent Kd” value reads like this: under setting [1], 27.9 nM; under setting [2], 32.9 nM.
With “CUGAGUAGUCAGGAUAUGCUGUACAAAAGUACAGCAGAAGGGAUUACAUGAGGAUCACCCAUGUUUUCUUCAUG”, the “apparent Kd” value is, setting by setting: under setting [1], 56.1 nM; under setting [2], 137 nM.
As for “UGGUUCAUGGGAGGAUAUCCUCAAGAACAUGAGGAUCACCCAUGUAAUUAUAAGCCGAAAGGCAUGGAGAAGGCCCAUGAACCU”, the “apparent Kd” value is, setting by setting: under setting [3], 67.5 nM; under setting [4], 16.9 nM.
For “CCUAAGGACACAGGAUAUAGCGUGGUGGCCGGGCUCCAACGGCGAGCGGCGCUAGAAGGGUGACCACAUGAGGAUCACCCAUGU”, the “apparent Kd” value is, setting by setting: under setting [3], 506 nM; under setting [4], 161 nM.
“GGAGACCUCACAGGAUAUGCUGGACUUUGUCCAGCAGAAGGGUGAACACAUGAGGAUCACCCAUGUGGUCUCCAAAUAUUUAAU”: the “apparent Kd” value runs as follows: under setting [3], 816 nM; under setting [4], 74.2 nM.
Consider “GUUUACGCAUGAGGAUAUGCUCGCAUUUCAAGAGCAGAAGGUAUGUCUUUAGACAUGAGGAUCACCCAUGUAUUUAUCAUUGAA”, for which the “apparent Kd” value runs as follows: under setting [3], 166 nM; under setting [4], 28.4 nM.
For the sequence “GUCAGCUCGUGAGGAUAUACAACACUGCUUCGGCAGUGUAUUAAGAUCACAUGAGGAUCACCCAUGUAGAAGGCACGAGCUAAU”, the “apparent Kd” value came out at 15.9 nM under setting [1] and 267 nM under setting [2].
Consider “AGGAAGUAAGGAUAUGCUGCUCGUCACUUGCGUGAUGAGUAGCAGAAGGUACAUGAGGAUCACCCAUGUAAAAA”, for which the “apparent Kd” value reads like this: under setting [1], 23.7 nM; under setting [2], 18.5 nM.
In the same order, the values of “UAGAAGUCAGGAUAUGCAUGGCGGGACUUGCGUCGUGGCGUGCAGAAGGGACAUGAGGAUCACCCAUGUGGAGU” are 179 nM and 230 nM.
For the sequence “UUUUAACAUGAGGAUCACCCAUGUGAGGAUAUCGAAAUUUAUAUUAAUAUUAUUAAAACGAGAAGGCACAUUUU”, the “apparent Kd” value turned out to be 63.1 nM under setting [1] and 82.8 nM under setting [2].
Take “AUAAAUAUAGCGAUAUGAUCGAGAGAUCAUGUCGCUAAUGUUAGAAGGACAUGAGGAUCACCCAUGUAGGAUAUGGGAGUAUGA”: the “apparent Kd” value is, setting by setting: under setting [3], 197 nM; under setting [4], 86 nM.
Consider “AAUGAUUGAUGAGGAUAUUGUGGUGAAACACGACGAGAAGGCAUAUGUCACAUGAGGAUCACCCAUGUGAGCUUUGUGGAUAUA”, for which the “apparent Kd” value came to 25 nM under setting [1] and 28.9 nM under setting [2].
With “GCUGUCGCAUGAGGAUAUGGUCAGCUUUGCUGACCAGAAGGCAUGUCAAUAGACAUGAGGAUCACCCAUGUAGUAAAGACGGCU”, the “apparent Kd” value by setting is: under setting [3], 313 nM; under setting [4], 32.4 nM.
In the case of “UUCCCAGCGGGAGGAUAUGGUGCCUUAUUGGUGCUAGAAGGUCCAACAUGAGGAUCACCCAUGUGGGAGUGGUCUAAUGACCUC”, the “apparent Kd” value under setting [3] stood at 212 nM and the “apparent Kd” value under setting [4] worked out at 144 nM.
As for “UAAGUCUAAUGAGGAUAUCGUAAUGAAACAUUAUGAGAAGGCAUACAAUCAUGAGGACAUGAGGAUCACCCAUGUUGUGACCAU”, the “apparent Kd” value under setting [3] was determined as 33.6 nM and the “apparent Kd” value under setting [4] is 16.2 nM.

The values are drawn from the EternaBench riboswitch data.
